Results as given in ChEMBL document CHEMBL1944515 (J Med Chem, 2012).
The source made the active and inactive calls. No cut-off for these calls is given here.

How the values were obtained:
[1] = biological target: T1, M-phase inducer phosphatase 3 (Homo sapiens) (UniProt P30307); test: Induction of cdc2 (Tyr15) dephosphorylation in human HeLa cells at 50 to 100 nM after 24 hrs by Western blot analysis
T1 sequence (whole entry): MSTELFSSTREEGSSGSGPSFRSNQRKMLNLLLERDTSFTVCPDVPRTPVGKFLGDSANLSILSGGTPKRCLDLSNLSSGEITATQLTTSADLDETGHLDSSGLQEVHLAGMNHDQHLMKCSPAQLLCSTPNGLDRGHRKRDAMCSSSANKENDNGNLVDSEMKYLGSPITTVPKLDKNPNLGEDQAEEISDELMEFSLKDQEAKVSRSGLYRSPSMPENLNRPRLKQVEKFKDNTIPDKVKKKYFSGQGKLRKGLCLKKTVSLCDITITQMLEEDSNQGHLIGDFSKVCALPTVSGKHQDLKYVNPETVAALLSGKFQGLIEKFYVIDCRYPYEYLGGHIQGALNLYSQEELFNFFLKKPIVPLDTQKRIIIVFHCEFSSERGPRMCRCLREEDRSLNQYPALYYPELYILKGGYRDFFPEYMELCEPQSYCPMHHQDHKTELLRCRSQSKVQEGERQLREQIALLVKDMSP

CCRF-CEM [2] = test: Cytotoxicity against human CEM cells after 72 hrs by MTT assay; type: functional, cell-based
Procedure, shortened: (§1)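 Cells seeded at 8 × 10^3 per well and left 18 h at 37 °C, 5% CO2, then given fresh medium with compound at a range of concentrations for 72 h; DMSO at most 0.25% final. Viability read by MTT relative to 0.25% DMSO-treated cells. […] LoVoDoxo kept in Ham's F12 with 0.1 μg/mL doxorubicin; A549-T12 kept in DMEM with 12 nM paclitaxel.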

HeLa [3] = test: Induction of apoptosis in human HeLa cells assessed as early apoptotic cells at 100 nM after 48 hrs by FITC conjugated annexin-V/PI staining-based flow cytometry (reference value: 9.6%); type: functional
Procedure, shortened: (§2)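 Flow cytometry of HeLa cells after 24 or 48 h exposure, double-stained with annexin-V-FITC and propidium iodide. Excitation at 488 nm, emission at 525 nm (FITC) and 585 nm (PI). Quadrants scored as live, early apoptotic, late apoptotic or necrotic cells.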

[4] = Cytotoxicity against human A549-T12 cells after 72 hrs by MTT assay; type: functional, cell-based; conditions: A549, 72 h
Procedure, shortened: as §1

HeLa [5] = test: Induction of cell cycle arrest in human HeLa cells assessed as decrease in S phase cells at 15 to 250 nM after 24 hrs by flow cytometry; type: functional, cell-based
Procedure, shortened: (§3)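 5 × 10^5 exponentially growing HeLa cells were treated with 15–250 nM for 24 h, fixed in ice-cold 70% ethanol, then treated with lysis buffer containing RNase A and 0.1% Triton X-100. PI staining of DNA content, read by flow cytometry. Mean ± SEM of three independent experiments.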

HL-60 = test: Cytotoxicity against human HL60 cells after 72 hrs by MTT assay; type: functional, cell-based; conditions: HL-60, 72 h
HeLa [6] = test: Cytotoxicity against human HeLa cells after 72 hrs by MTT assay; type: functional, cell-based
HeLa [7] = test: Induction of ROS production in human HeLa cells at 50 to 100 nM after 24 to 48 hrs by H2-DCFDA staining-based flow cytometry; type: functional, cell-based
Procedure, shortened: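 HeLa cells were exposed for 24 or 48 h, then stained with hydroethidine or H2-DCFDA for ROS and read by flow cytometry. DMSO ≤0.25%. Mean ± SEM of three independent experiments.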

LoVo [8] = test: Cytotoxicity against human LoVo cells after 72 hrs by MTT assay; type: functional, cell-based
Procedure, shortened: as §1

HeLa [9] = test: Induction of mitochondrial depolarization in human HeLa cells assessed as JC1 aggregate level after 48 hrs by JC1-based fluorescent staining (reference value: 99.2%); type: functional
Procedure, shortened: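 Mitochondrial membrane potential in HeLa cells after 24 or 48 h incubation, measured with the JC-1 dye by flow cytometry. Aggregates read as red (590 nm) and monomers as 530 nm; output is the percentage of depolarized cells. Mean ± SEM of three independent experiments.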

MCF7 = test: Cytotoxicity against human MCF7 cells after 72 hrs by MTT assay; type: functional, cell-based; conditions: MCF7, 72 h
HeLa [10] = test: Induction of apoptosis in human HeLa cells assessed as caspase3 activation at 50 to 100 nM after 24 to 48 hrs by Western blot analysis; type: functional, cell-based
Procedure, shortened: (§4)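 HeLa cells were treated for 24 or 48 h, washed in ice-cold PBS and lysed on ice for 30 min; lysates were spun at 15000g, 4 °C. 20 μg protein per lane on SDS-PAGE (7.5–15%), then PVDF. Blocked overnight at 4 °C, primary antibodies 2 h at room temperature, peroxidase secondary 60 min, ECL detection. Blots were reprobed for β-actin as loading control.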

HeLa [11] = test: Induction of cell cycle arrest in human HeLa cells assessed as G2/M phase cells at 60 nM after 24 hrs by flow cytometry; type: functional
Procedure, shortened: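 Exponentially growing HeLa cells (5 × 10^5) were treated 24 h at 15–250 nM. Cells were fixed in ice-cold 70% ethanol, lysed with RNase A/0.1% Triton X-100 buffer and stained with propidium iodide. DNA content was measured by flow cytometry to score G2/M fraction. Mean ± SEM of three independent experiments.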

HT-29 = test: Anticancer activity against human HT-29 cells xenografted in BALB/c nude mouse assessed as reduction in tumor volume at 100 mg/kg, ip administered on days 0,2 and 4 measured on day 24 relative to vehicle treated control; type: functional; design: scale not given: the % may be the effect or the level left; conditions: route intraperitoneal
Procedure, shortened: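 HT-29 cells in log phase, resuspended in serum-free RPMI 1640 at 1 × 10^7 cells/mL, inoculated 0.2 mL subcutaneously in the back of nude mice. At ~300 mm3, 18 mice were randomized to vehicle or two treatment groups. Dosing: 100 mg/kg in DMSO, ip at 0.01 mL/g, on days 0, 2 and 4. Tumor volume by caliper as (LW2)/2 and body weight recorded; n = 6 per group, mean ± SEM.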

LoVo [12] = test: Resistance ratio of IC50 for human doxorubicin-resistant LoVo cells to human LoVo cells; type: functional
CCRF-CEM [13] = test: Resistance ratio of IC50 for human CEM/VBL100 cells to IC50 for human CEM cells; type: functional
HeLa [14] = test: Induction of apoptosis in human HeLa cells assessed as decrease in Bcl2 protein level at 50 to 100 nM after 48 hrs by Western blot analysis; type: functional, cell-based
Procedure, shortened: as §4

HeLa [15] = test: Induction of apoptosis in human HeLa cells assessed as PARP cleavage at 50 to 100 nM after 24 to 48 hrs by Western blot analysis; type: functional, cell-based
Procedure, shortened: as §4

HeLa [16] = test: Induction of cell cycle arrest in human HeLa cells assessed as increase in G2/M phase cells at 30 nM after 24 hrs by flow cytometry; type: functional, cell-based
Procedure, shortened: as §3

HeLa [17] = test: Induction of apoptosis in human HeLa cells assessed as increase in annexin-V positive apoptotic cells after 24 to 48 hrs by FITC conjugated annexin-V/PI staining-based flow cytometry; type: functional, cell-based
Procedure, shortened: as §2

HeLa [18] = test: Induction of cell cycle arrest in human HeLa cells assessed as decrease in G1 phase cells at 15 to 250 nM after 24 hrs by flow cytometry; type: functional, cell-based
Procedure, shortened: as §3

For `CCOc1ccc(-c2nnnn2-c2cc(OC)c(OC)c(OC)c2)cc1`, the induction [1] was “Active”, the IC50 (CCRF-CEM [2]) was 3.1 nM and the Activity (HeLa [3]) was 34.4%. The IC50 [4] was 8.2 nM, the Activity (HeLa [5]) was “Active” and the IC50 (HL-60) was 1.3 nM. For the same compound, the IC50 (HeLa [6]) was 1.9 nM, the Activity (HeLa [7]) was “Active” and the IC50 (LoVo [8]) was 1.1 nM. The Activity (HeLa [9]) was 0.09%, the IC50 (MCF7) was 2.3 nM and the Activity (HeLa [10]) was “Active”. The Activity (HeLa [11]) was >80%, the Activity (HT-29) was 66% and the “Ratio IC50” value (LoVo [12]) was 0.64. For the same compound, the “Ratio IC50” value (CCRF-CEM [13]) was 0.2, the Activity (HeLa [14]) was “Active” and the Activity (HeLa [15]) was “Active”. The Activity (HeLa [16]) was “Active”, the Activity (HeLa [17]) was “Dose-dependent effect” and the Activity (HeLa [18]) was “Active”.
